Assay results as given in ChEMBL document CHEMBL1141109, “Synthesis of an estrogen receptor beta-selective radioligand: 5-[18F]fluoro-(2R,3S)-2,3-bis(4-hydroxyphenyl)pentanenitrile and comparison of in vivo distribution with 16alpha-[18F]fluoro-17beta-estradiol” (J Med Chem, 2005).
Each block holds one compound with its values, some of them ahead of it.

What was measured:
[1] = Biodistribution of [18F]FES in beta estrogen receptor knock out mouse ovaries after 1 h; (n=3); type: ADME, organism-based, Female gonad; conditions: in vivo
[2] = Biodistribution of [18F]FES in beta estrogen receptor knock out mouse fat after 30 min; (n=3); type: ADME, organism-based, Adipose tissue; conditions: in vivo, 0.5 h
[3] = Biodistribution of [18F]FES in beta estrogen receptor knock out mouse lung after 30 min; (n=3); type: ADME, organism-based; conditions: in vivo, 0.5 h
[4] = Biodistribution of [18F]FES in alpha estrogen receptor knock out mouse ovaries after 30 min; (n=3); type: ADME, organism-based, Female gonad; conditions: in vivo, 0.5 h
[5] = Biodistribution of [18F]FES in alpha estrogen receptor knock out mouse lung after 30 min; (n=3); type: ADME, organism-based; conditions: in vivo, 0.5 h
How it was run: (§1)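 Female αERKO mice were rested 48 h after shipping and fed estrogen-free chow. They were staged by daily vaginal smears and studied in diestrus. Each received 13 µCi [18F]FES in 100 µL 10% ethanol/saline and was sacrificed at 30 min, 1 h or 2 h (n = 3 per time). Tissue uptake is given as %ID/g ± SD.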

[6] = Biodistribution of [18F]FES in beta estrogen receptor knock out mouse kidney after 2 h; (n=3); type: ADME, organism-based; conditions: in vivo
[7] = Biodistribution of [18F]FES in beta estrogen receptor knock out mouse uterus after 30 min; (n=3); type: ADME, organism-based; conditions: in vivo, 0.5 h
[8] = Biodistribution of [18F]FES in beta estrogen receptor knock out mouse spleen after 2 h; (n=3); type: ADME, organism-based; conditions: in vivo
[9] = Biodistribution of [18F]FES in alpha estrogen receptor knock out mouse bone after 1 h; (n=3); type: ADME, organism-based, Bone element; conditions: in vivo; how it was run: as §1
[10] = Biodistribution of [18F]FES in alpha estrogen receptor knock out mouse muscle after 2 h; (n=3); type: ADME, organism-based, Muscle tissue; conditions: in vivo; how it was run: as §1
[11] = Biodistribution of [18F]FES in beta estrogen receptor knock out mouse blood after 30 min; (n=3); type: ADME, organism-based; conditions: in vivo, 0.5 h
[12] = Biodistribution of [18F]-FES in alpha estrogen receptor knock out mouse bone after 30 min; (n=3); type: ADME, organism-based, Bone element; conditions: in vivo, 0.5 h
How it was run: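 Female αERKO mice rested 48 h after shipping and fed estrogen-free chow. Estrous stage was checked by daily vaginal smears, and mice were used in diestrus. Each received 13 µCi [18F]FES in 100 µL 10% ethanol/saline. Animals were sacrificed at 30 min, 1 h or 2 h (n = 3 each). Tissue uptake is reported as %ID/g ± SD.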

[13] = Biodistribution of [18F]FES in alpha estrogen receptor knock out mouse liver after 30 min; (n=3); type: ADME, organism-based; conditions: in vivo, 0.5 h; how it was run: as §1
[14] = Biodistribution of [18F]FES in alpha estrogen receptor knock out mouse blood after 30 min; (n=3); type: ADME, organism-based; conditions: in vivo, 0.5 h; how it was run: as §1
[15] = Biodistribution of [18F]FES in alpha estrogen receptor knock out mouse liver after 2 h; (n=3); type: ADME, organism-based; conditions: in vivo; how it was run: as §1
[16] = Biodistribution of [18F]FES in beta estrogen receptor knock out mouse liver after 30 min; (n=3); type: ADME, organism-based; conditions: in vivo, 0.5 h
[17] = Biodistribution of [18F]FES in alpha estrogen receptor knock out mouse heart after 2 h; (n=3); type: ADME, organism-based; conditions: in vivo; how it was run: as §1
[18] = Biodistribution of [18F]FES in beta estrogen receptor knock out mouse uterus after 30 min(n=2); mice in nonestrus stage; type: ADME, organism-based; conditions: in vivo, 0.5 h
[19] = Biodistribution of [18F]FES in alpha estrogen receptor knock out mouse blood after 1 h; (n=3); type: ADME, organism-based; conditions: in vivo; how it was run: as §1
[20] = Biodistribution of [18F]FES in alpha estrogen receptor knock out mouse kidney after 30 min; (n=3); type: ADME, organism-based; conditions: in vivo, 0.5 h; how it was run: as §1
[21] = Biodistribution of [18F]FEDPN in beta estrogen receptor knock out mouse brain after 30 min; (n=3); type: ADME, organism-based; conditions: in vivo, 0.5 h
How it was run: (§2)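 αERKO and βERKO mice, staged by daily vaginal smears and kept on estrogen-free chow, were studied in a nonestrous stage. Each mouse received 11 μCi of tracer in 130 μL of 10% ethanol/saline. Mice were killed at 30 min, 1 h or 2 h (n = 3 each). Organs were removed, blotted, weighed and gamma-counted against an injectate standard. Uptake is given as %ID/g ± SD.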

[22] = Biodistribution of [18F]-FEDPN in rat blood after 1 hr block when given in tail vein; (n=5); type: ADME, organism-based; conditions: in vivo, iv
How it was run: (§3)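 Immature female Sprague–Dawley rats (<25 days old) anesthetized with isoflurane/O2. Given 20 µCi tracer by tail vein in 150 µL of 20% ethanol/saline. […] Killed at 30 min, 1 h or 2 h. Blood and organs blotted, weighed and gamma-counted against a standard dilution of the injectate. Reported as %ID/g ± SD, n=5.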

[23] = Biodistribution of [18F]FEDPN in beta estrogen receptor knock out mouse muscle after 30 min; (n=3); type: ADME, organism-based, Muscle tissue; conditions: in vivo, 0.5 h; how it was run: as §2
[24] = Biodistribution of [18F]FEDPN in beta estrogen receptor knock out mouse heart after 1 h; (n=3); type: ADME, organism-based; conditions: in vivo; how it was run: as §2
[25] = Biodistribution of [18F]FEDPN in beta estrogen receptor knock out mouse brain after 1 h; (n=3); type: ADME, organism-based; conditions: in vivo; how it was run: as §2
[26] = Biodistribution of [18F]FEDPN in alpha estrogen receptor knock out mouse ovaries after 2 h; (n=3); type: ADME, organism-based, Female gonad; conditions: in vivo; how it was run: as §2
[27] = Biodistribution of [18F]FEDPN in rat blood after 30 min when given in tail vein; (n=5); type: ADME, organism-based; conditions: in vivo, iv, 0.5 h
How it was run: (§4)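 Immature female Sprague–Dawley rats (<25 days old) under isoflurane/O2 got 20 µCi tracer in 150 µL 20% ethanol/saline by tail vein. […] Rats were killed at 30 min, 1 h or 2 h. Organs were blotted, weighed and gamma-counted against an injectate standard. Data are %ID/g ± SD, five rats per point.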

[28] = Biodistribution of [18F]FEDPN in beta estrogen receptor knock out mouse spleen after 30 min; (n=3); type: ADME, organism-based; conditions: in vivo, 0.5 h; how it was run: as §2
[29] = Biodistribution of [18F]FEDPN in alpha estrogen receptor knock out mouse heart after 2 h; (n=3); type: ADME, organism-based; conditions: in vivo
How it was run: (§5)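 ERKO female mice (αERKO or βERKO), rested 48 h after shipping, placed on estrogen-free chow, and staged by daily vaginal smears. Injected in a nonestrous stage with 11 µCi [18F]FEDPN in 130 µL of 10% ethanol/saline. Killed at 30 min, 1 h or 2 h. Organs counted and reported as %ID/g ± SD, three animals per point.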

[30] = Biodistribution of [18F]-FEDPN in rat heart after 1 hr block when given in tail vein; (n=5); type: ADME, organism-based; conditions: in vivo, iv; how it was run: as §3
[31] = Biodistribution of [18F]FEDPN in alpha estrogen receptor knock out mouse muscle after 30 min; (n=3); type: ADME, organism-based, Muscle tissue; conditions: in vivo, 0.5 h; how it was run: as §2
[32] = Biodistribution of [18F]FEDPN in rat thymus after 30 min when given in tail vein; (n=5); type: ADME, organism-based; conditions: in vivo, iv, 0.5 h; how it was run: as §4
[33] = Biodistribution of [18F]-FEDPN in alpha estrogen receptor knock out mouse uterus after 1 h; (n=3); type: ADME, organism-based; conditions: in vivo; how it was run: as §5
[34] = Biodistribution of [18F]-FEDPN in rat muscle after 1 hr block when given in tail vein; (n=5); type: ADME, organism-based, Muscle tissue; conditions: in vivo, iv; how it was run: as §3
[35] = Biodistribution of [18F]-FEDPN in alpha estrogen receptor knock out mouse brain after 2 h; (n=3); type: ADME, organism-based; conditions: in vivo; how it was run: as §5
[36] = Biodistribution of [18F]FEDPN in beta estrogen receptor knock out mouse bone after 1 h; (n=3); type: ADME, organism-based, Bone element; conditions: in vivo; how it was run: as §2
[37] = Biodistribution of [18F]FEDPN in alpha estrogen receptor knock out mouse brain after 1 h; (n=3); type: ADME, organism-based; conditions: in vivo; how it was run: as §5
[38] = Biodistribution of [18F]-FEDPN in rat fat after 1 h when given in tail vein; (n=5); type: ADME, organism-based, Adipose tissue; conditions: in vivo, iv; how it was run: as §3

- Biodistribution [1]: 5.61 %ID/g
- Biodistribution [2]: 2.01 %ID/g
- Biodistribution [3]: 3.74 %ID/g
- Biodistribution [4]: 2.52 %ID/g
- Biodistribution [5]: 2.19 %ID/g
- Biodistribution [6]: 1.05 %ID/g
- Biodistribution [7]: 8.34 %ID/g
- Biodistribution [8]: 0.37 %ID/g
- Biodistribution [9]: 0.24 %ID/g
- Biodistribution [10]: 0.11 %ID/g
- Biodistribution [11]: 0.67 %ID/g
- Biodistribution [12]: 0.44 %ID/g
- Biodistribution [13]: 7.47 %ID/g
- Biodistribution [14]: 0.65 %ID/g
- Biodistribution [15]: 3.67 %ID/g
- Biodistribution [16]: 9.45 %ID/g
- Biodistribution [17]: 0.1 %ID/g
- Biodistribution [18]: 18.86 %ID/g
- Biodistribution [19]: 0.21 %ID/g
- Biodistribution [20]: 2.46 %ID/g
Structure (SMILES): C[C@]12CC[C@@H]3c4ccc(O)cc4CC[C@H]3[C@@H]1C[C@@H](F)[C@@H]2O [FLUOROESTRADIOL]

- Biodistribution [21]: 0.93 %ID/g
- Biodistribution [22]: 0.3 %ID/g
- Biodistribution [23]: 1.45 %ID/g
- Biodistribution [24]: 0.43 %ID/g
- Biodistribution [25]: 0.47 %ID/g
- Biodistribution [26]: 0.28 %ID/g
- Biodistribution [27]: 0.64 %ID/g
- Biodistribution [28]: 0.87 %ID/g
- Biodistribution [29]: 0.25 %ID/g
- Biodistribution [30]: 0.19 %ID/g
- Biodistribution [31]: 1.21 %ID/g
- Biodistribution [32]: 0.52 %ID/g
- Biodistribution [33]: 0.37 %ID/g
- Biodistribution [34]: 0.2 %ID/g
- Biodistribution [35]: 0.28 %ID/g
- Biodistribution [36]: 4.92 %ID/g
- Biodistribution [37]: 0.51 %ID/g
- Biodistribution [38]: 0.37 %ID/g
Structure (SMILES): N#C[C@H](c1ccc(O)cc1)[C@@H](CCF)c1ccc(O)cc1
